Values after ≈ are worked out from the molar mass of the structure shown.
Tests used:
Type in all cases: functional
Escherichia coli [1] = assay: Antibacterial activity against extended-spectrum beta-lactamase producing Escherichia coli isolate 212648 after 18 hrs by CLSI broth microdilution method; conditions: isolate 212648, 18 h
Escherichia coli [2] = assay: Selectivity index, ratio of MIC for against extended-spectrum beta-lactamase producing Escherichia coli isolate 208687 to MIC for extended-spectrum beta-lactamase producing Escherichia coli isolate 208687 in presence of BPL
Escherichia coli [3] = assay: Antibacterial activity against Escherichia coli isolate 210737 after 18 hrs by CLSI broth microdilution method; conditions: isolate 210737, 18 h
Escherichia coli [4] = assay: Antibacterial activity against extended-spectrum beta-lactamase producing Escherichia coli isolate 208687 after 18 hrs by CLSI broth microdilution method; conditions: isolate 208687, 18 h
Escherichia coli [5] = assay: Antibacterial activity against extended-spectrum beta-lactamase producing Escherichia coli isolate 208687 after 18 hrs in presence of BPL by CLSI broth microdilution method; conditions: isolate 208687, 18 h
How it was run: (§1)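 CLSI broth microdilution against clinical isolates (ESBL E. coli, KPC-2 MDR K. pneumoniae, IMP-4 MDR P. aeruginosa; five per species). Iron limitation: Mueller-Hinton broth supplemented with 16 mg/liter 2,2'-bipyridyl to complex iron and induce iron uptake systems. Read-out: MIC.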

Escherichia coli [6] = assay: Antibacterial activity against Escherichia coli isolate 210737 after 18 hrs in presence of BPL by CLSI broth microdilution method; conditions: isolate 210737, 18 h; how it was run: as §1
Escherichia coli [7] = assay: Selectivity index, ratio of MIC for against Escherichia coli isolate 210737 to MIC for Escherichia coli isolate 210737 in presence of BPL
Escherichia coli [8] = assay: Antibacterial activity against extended-spectrum beta-lactamase producing Escherichia coli isolate 212648 after 18 hrs in presence of BPL by CLSI broth microdilution method; conditions: isolate 212648, 18 h; how it was run: as §1
Escherichia coli [9] = assay: Selectivity index, ratio of MIC for against extended-spectrum beta-lactamase producing Escherichia coli isolate 212648 to MIC for extended-spectrum beta-lactamase producing Escherichia coli isolate 212648 in presence of BPL
Escherichia coli [10] = assay: Antibacterial activity against extended-spectrum beta-lactamase producing Escherichia coli isolate 209285 after 18 hrs by CLSI broth microdilution method; conditions: isolate 209285, 18 h
Escherichia coli [11] = assay: Antibacterial activity against extended-spectrum beta-lactamase producing Escherichia coli isolate 209285 after 18 hrs in presence of BPL by CLSI broth microdilution method; conditions: isolate 209285, 18 h; how it was run: as §1
Escherichia coli [12] = assay: Selectivity index, ratio of MIC for against extended-spectrum beta-lactamase producing Escherichia coli isolate 209285 to MIC for extended-spectrum beta-lactamase producing Escherichia coli isolate 209285 in presence of BPL
Escherichia coli [13] = assay: Antibacterial activity against extended-spectrum beta-lactamase producing Escherichia coli isolate 106342 after 18 hrs by CLSI broth microdilution method; conditions: isolate 106342, 18 h
Escherichia coli [14] = assay: Antibacterial activity against extended-spectrum beta-lactamase producing Escherichia coli isolate 106342 after 18 hrs in presence of BPL by CLSI broth microdilution method; conditions: isolate 106342, 18 h; how it was run: as §1
Escherichia coli [15] = assay: Selectivity index, ratio of MIC for against extended-spectrum beta-lactamase producing Escherichia coli isolate 106342 to MIC for extended-spectrum beta-lactamase producing Escherichia coli isolate 106342 in presence of BPL
Klebsiella pneumoniae [16] = assay: Antibacterial activity against KPC-2 producing Klebsiella pneumoniae isolate 212423 after 18 hrs by CLSI broth microdilution method; conditions: isolate 212423, 18 h
Klebsiella pneumoniae [17] = assay: Antibacterial activity against KPC-2 producing Klebsiella pneumoniae isolate 212423 after 18 hrs in presence of BPL by CLSI broth microdilution method; conditions: isolate 212423, 18 h; how it was run: as §1
Klebsiella pneumoniae [18] = assay: Selectivity index, ratio of MIC for against KPC-2 producing Klebsiella pneumoniae isolate 212423 to MIC for against KPC-2 producing Klebsiella pneumoniae isolate 212423 in presence of BPL
Klebsiella pneumoniae [19] = assay: Antibacterial activity against KPC-2 producing Klebsiella pneumoniae isolate 209632 after 18 hrs by CLSI broth microdilution method; conditions: isolate 209632, 18 h
Klebsiella pneumoniae [20] = assay: Antibacterial activity against KPC-2 producing Klebsiella pneumoniae isolate 209632 after 18 hrs in presence of BPL by CLSI broth microdilution method; conditions: isolate 209632, 18 h; how it was run: as §1
Klebsiella pneumoniae [21] = assay: Selectivity index, ratio of MIC for against KPC-2 producing Klebsiella pneumoniae isolate 209632 to MIC for against KPC-2 producing Klebsiella pneumoniae isolate 209632 in presence of BPL
Klebsiella pneumoniae [22] = assay: Antibacterial activity against KPC-2 producing Klebsiella pneumoniae isolate 209735 after 18 hrs by CLSI broth microdilution method; conditions: isolate 209735, 18 h
Klebsiella pneumoniae [23] = assay: Antibacterial activity against KPC-2 producing Klebsiella pneumoniae isolate 209735 after 18 hrs in presence of BPL by CLSI broth microdilution method; conditions: isolate 209735, 18 h; how it was run: as §1
Klebsiella pneumoniae [24] = assay: Selectivity index, ratio of MIC for against KPC-2 producing Klebsiella pneumoniae isolate 209735 to MIC for against KPC-2 producing Klebsiella pneumoniae isolate 209735 in presence of BPL
Klebsiella pneumoniae [25] = assay: Antibacterial activity against KPC-2 producing Klebsiella pneumoniae isolate 212232 after 18 hrs by CLSI broth microdilution method; conditions: isolate 212232, 18 h
Klebsiella pneumoniae [26] = assay: Antibacterial activity against KPC-2 producing Klebsiella pneumoniae isolate 212232 after 18 hrs in presence of BPL by CLSI broth microdilution method; conditions: isolate 212232, 18 h; how it was run: as §1
Klebsiella pneumoniae [27] = assay: Selectivity index, ratio of MIC for against KPC-2 producing Klebsiella pneumoniae isolate 212232 to MIC for against KPC-2 producing Klebsiella pneumoniae isolate 212232 in presence of BPL
Klebsiella pneumoniae [28] = assay: Antibacterial activity against KPC-2 producing Klebsiella pneumoniae isolate 212229 after 18 hrs by CLSI broth microdilution method; conditions: isolate 212229, 18 h
Klebsiella pneumoniae [29] = assay: Antibacterial activity against KPC-2 producing Klebsiella pneumoniae isolate 212229 after 18 hrs in presence of BPL by CLSI broth microdilution method; conditions: isolate 212229, 18 h; how it was run: as §1
Klebsiella pneumoniae [30] = assay: Selectivity index, ratio of MIC for against KPC-2 producing Klebsiella pneumoniae isolate 212229 to MIC for against KPC-2 producing Klebsiella pneumoniae isolate 212229 in presence of BPL
Pseudomonas aeruginosa [31] = assay: Antibacterial activity against IMP-4 producing Pseudomonas aeruginosa isolate 212886 after 18 hrs by CLSI broth microdilution method; conditions: isolate 212886, 18 h
Pseudomonas aeruginosa [32] = assay: Antibacterial activity against IMP-4 producing Pseudomonas aeruginosa isolate 212886 after 18 hrs in presence of BPL by CLSI broth microdilution method; conditions: isolate 212886, 18 h; how it was run: as §1
Pseudomonas aeruginosa [33] = assay: Selectivity index, ratio of MIC for against IMP-4 producing Pseudomonas aeruginosa isolate 212886 to MIC for against IMP-4 producing Pseudomonas aeruginosa isolate 212886 in presence of BPL
Pseudomonas aeruginosa [34] = assay: Antibacterial activity against IMP-4 producing Pseudomonas aeruginosa isolate 209471 after 18 hrs by CLSI broth microdilution method; conditions: isolate 209471, 18 h
Pseudomonas aeruginosa [35] = assay: Antibacterial activity against IMP-4 producing Pseudomonas aeruginosa isolate 209471 after 18 hrs in presence of BPL by CLSI broth microdilution method; conditions: isolate 209471, 18 h; how it was run: as §1
Pseudomonas aeruginosa [36] = assay: Selectivity index, ratio of MIC for against IMP-4 producing Pseudomonas aeruginosa isolate 209471 to MIC for against IMP-4 producing Pseudomonas aeruginosa isolate 209471 in presence of BPL
Pseudomonas aeruginosa [37] = assay: Antibacterial activity against IMP-4 producing Pseudomonas aeruginosa isolate 208247 after 18 hrs by CLSI broth microdilution method; conditions: isolate 208247, 18 h
Pseudomonas aeruginosa [38] = assay: Antibacterial activity against IMP-4 producing Pseudomonas aeruginosa isolate 208247 after 18 hrs in presence of BPL by CLSI broth microdilution method; conditions: isolate 208247, 18 h; how it was run: as §1
Pseudomonas aeruginosa [39] = assay: Selectivity index, ratio of MIC for against IMP-4 producing Pseudomonas aeruginosa isolate 208247 to MIC for against IMP-4 producing Pseudomonas aeruginosa isolate 208247 in presence of BPL
Pseudomonas aeruginosa [40] = assay: Antibacterial activity against IMP-4 producing Pseudomonas aeruginosa isolate 209321 after 18 hrs by CLSI broth microdilution method; conditions: isolate 209321, 18 h
Pseudomonas aeruginosa [41] = assay: Antibacterial activity against IMP-4 producing Pseudomonas aeruginosa isolate 209321 after 18 hrs in presence of BPL by CLSI broth microdilution method; conditions: isolate 209321, 18 h; how it was run: as §1
Pseudomonas aeruginosa [42] = assay: Selectivity index, ratio of MIC for against IMP-4 producing Pseudomonas aeruginosa isolate 209321 to MIC for against IMP-4 producing Pseudomonas aeruginosa isolate 209321 in presence of BPL
Pseudomonas aeruginosa [43] = assay: Antibacterial activity against IMP-4 producing Pseudomonas aeruginosa isolate 207272 after 18 hrs by CLSI broth microdilution method; conditions: isolate 207272, 18 h
Pseudomonas aeruginosa [44] = assay: Antibacterial activity against IMP-4 producing Pseudomonas aeruginosa isolate 207272 after 18 hrs in presence of BPL by CLSI broth microdilution method; conditions: isolate 207272, 18 h; how it was run: as §1
Pseudomonas aeruginosa [45] = assay: Selectivity index, ratio of MIC for against IMP-4 producing Pseudomonas aeruginosa isolate 207272 to MIC for against IMP-4 producing Pseudomonas aeruginosa isolate 207272 in presence of BPL

`CC(C)C(O/N=C(\C(=O)N[C@@H]1C(=O)N(S(=O)(=O)O)[C@@H]1CSc1nnnn1C)c1csc(N)n1)c1cc(=O)c(O)cn1O` (stereo not given in full) was tested, and the MIC (Escherichia coli [1]) was 0.5 µg/mL (≈ 0.776 µM), the “Selectivity Index” value (Escherichia coli [2]) was 2 and the MIC (Escherichia coli [3]) was 0.5 µg/mL (≈ 0.776 µM). The MIC (Escherichia coli [4]) was 0.125 µg/mL (≈ 0.194 µM), the MIC (Escherichia coli [5]) was 0.06 µg/mL and the MIC (Escherichia coli [6]) was 0.25 µg/mL. The “Selectivity Index” value (Escherichia coli [7]) was 2, the MIC (Escherichia coli [8]) was 0.25 µg/mL and the “Selectivity Index” value (Escherichia coli [9]) was 2. For the same compound, the MIC (Escherichia coli [10]) was 1 µg/mL (≈ 1.55 µM), the MIC (Escherichia coli [11]) was 0.25 µg/mL and the “Selectivity Index” value (Escherichia coli [12]) was 4. The MIC (Escherichia coli [13]) was 1 µg/mL (≈ 1.55 µM), the MIC (Escherichia coli [14]) was 0.5 µg/mL and the “Selectivity Index” value (Escherichia coli [15]) was 2. For the same compound, the MIC (Klebsiella pneumoniae [16]) was 2 µg/mL (≈ 3.1 µM), the MIC (Klebsiella pneumoniae [17]) was 1 µg/mL and the “Selectivity Index” value (Klebsiella pneumoniae [18]) was 2. The MIC (Klebsiella pneumoniae [19]) was 1 µg/mL (≈ 1.55 µM), the MIC (Klebsiella pneumoniae [20]) was 1 µg/mL and the “Selectivity Index” value (Klebsiella pneumoniae [21]) was 1. The MIC (Klebsiella pneumoniae [22]) was 2 µg/mL (≈ 3.1 µM), the MIC (Klebsiella pneumoniae [23]) was 0.5 µg/mL and the “Selectivity Index” value (Klebsiella pneumoniae [24]) was 4. For the same compound, the MIC (Klebsiella pneumoniae [25]) was 2 µg/mL (≈ 3.1 µM), the MIC (Klebsiella pneumoniae [26]) was 0.25 µg/mL and the “Selectivity Index” value (Klebsiella pneumoniae [27]) was 8. The MIC (Klebsiella pneumoniae [28]) was 1 µg/mL (≈ 1.55 µM), the MIC (Klebsiella pneumoniae [29]) was 0.5 µg/mL and the “Selectivity Index” value (Klebsiella pneumoniae [30]) was 2. For the same compound, the MIC (Pseudomonas aeruginosa [31]) was greater than 64 µg/mL, the MIC (Pseudomonas aeruginosa [32]) was 32 µg/mL and the “Selectivity Index” value (Pseudomonas aeruginosa [33]) was greater than 2. The MIC (Pseudomonas aeruginosa [34]) was 64 µg/mL (≈ 99.3 µM), the MIC (Pseudomonas aeruginosa [35]) was 64 µg/mL and the “Selectivity Index” value (Pseudomonas aeruginosa [36]) was 1. The MIC (Pseudomonas aeruginosa [37]) was 32 µg/mL (≈ 49.6 µM), the MIC (Pseudomonas aeruginosa [38]) was 16 µg/mL and the “Selectivity Index” value (Pseudomonas aeruginosa [39]) was 2. For the same compound, the MIC (Pseudomonas aeruginosa [40]) was 64 µg/mL (≈ 99.3 µM), the MIC (Pseudomonas aeruginosa [41]) was 32 µg/mL and the “Selectivity Index” value (Pseudomonas aeruginosa [42]) was 2. The MIC (Pseudomonas aeruginosa [43]) was 32 µg/mL (≈ 49.6 µM), the MIC (Pseudomonas aeruginosa [44]) was 16 µg/mL and the “Selectivity Index” value (Pseudomonas aeruginosa [45]) was 2.

Source: ChEMBL document CHEMBL4152188, “Design, synthesis and biological evaluation of C(4) substituted monobactams as antibacterial agents against multidrug-resistant Gram-negative bacteria” (Eur J Med Chem, 2018)
